Here are results for 8 molecules from ChEMBL document CHEMBL1122813, “Synthesis and antibacterial activity of 2-[(methoxycarbonyl)methylene]cephalosporins” (1984).

In test [1] the test system is Staphylococcus aureus. The test is described as follows: In vitro antibacterial activity against Staphylococcus aureus strain 9606 (Penicillin resistant). The format is functional. The method in brief:
(§1)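 MIC by serial twofold dilution in Mueller-Hinton agar. Agar surface or broth inoculated with a suitably diluted 18-24-h broth culture. Plates and broth tubes incubated at 37 °C for 17 h. MIC taken as the lowest concentration that inhibited visible growth.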

For test [2], the system named is Staphylococcus aureus. Nature of the test: In vitro antibacterial activity against Staphylococcus aureus strain 9537 + 50% serum. It is filed as functional. The method in brief: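 Serial twofold dilution MIC with 50% human serum present. Mueller-Hinton agar or broth was inoculated with a suitably diluted 18-24-h broth culture and incubated at 37 °C for 17 h. The endpoint was the lowest concentration that stopped visible growth.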

A further test has as its system Serratia marcescens. Nature of the test: In vitro antibacterial activity against Serratia marcescens strain 20019. The format is functional. The method in brief: (§2)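 MIC by serial twofold dilution of compound in Mueller-Hinton agar. The agar surface or broth was inoculated with a suitably diluted 18-24-h broth culture, then incubated at 37 °C for 17 h. MIC was read as the lowest concentration inhibiting visible growth.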

The subject of test [3] is Proteus mirabilis. The test is described as follows: In vitro antibacterial activity against Proteus mirabilis strain 9716. The format is functional. The method in brief: as §2
A further test concerns Streptococcus pyogenes. Nature of the test: In vitro antibacterial activity against Streptococcus pyogenes strain 9604. It is filed as functional. The method in brief:
as §2

For a further test, the system named is Enterococcus faecalis. The test is described as follows: In vitro antibacterial activity against Streptococcus faecalis strain 20688. The format is functional. A digest of the protocol:
as §2

Test [4] relates to Enterobacter cloacae. Nature of the test: In vitro antibacterial activity against Enterobacter cloacae strain 9656. The format is functional. A digest of the protocol: as §2
The test system of the next test is Streptococcus pneumoniae. The test is described as follows: In vitro antibacterial activity against Streptococcus pneumoniae strain 9585. It is filed as functional. A digest of the protocol:
as §2

Test [5] has as its system Klebsiella pneumoniae. Nature of the test: In vitro antibacterial activity against Klebsiella pneumoniae strain 20468. The format is functional. A digest of the protocol:
as §2

The subject of test [6] is Staphylococcus aureus. Nature of the test: In vitro antibacterial activity against Staphylococcus aureus strain 9537. It is filed as functional. The method in brief:
as §1

Test [7] concerns Proteus mirabilis. The test is described as follows: In vitro antibacterial activity against Proteus mirabilis strain 9900. It is filed as functional. A digest of the protocol: as §2
For test [8], the system named is Klebsiella pneumoniae. The test is described as follows: In vitro antibacterial activity against Klebsiella pneumoniae strain 15130. The format is functional. The method in brief:
as §2

In test [9] the test system is Escherichia coli. Nature of the test: In vitro antibacterial activity against Escherichia coli strain 20341. The format is functional. A digest of the protocol: as §2
In test [10] the test system is Enterobacter cloacae. Nature of the test: In vitro antibacterial activity against Enterobacter cloacae strain 9659. The format is functional. A digest of the protocol:
as §2

For test [11], the system named is Escherichia coli. The test is described as follows: In vitro antibacterial activity against Escherichia coli strain 15119. It is filed as functional. The method in brief:
as §2

The test system of test [12] is Providencia rettgeri. Nature of the test: In vitro antibacterial activity against Providencia rettgeri strain 21203. It is filed as functional. A digest of the protocol: as §2
Another test concerns Morganella morganii. Nature of the test: In vitro antibacterial activity against Morganella morganii strain 15153. The format is functional. A digest of the protocol: as §2
Test [13] deals with Providencia rettgeri. Nature of the test: In vitro antibacterial activity against Providencia rettgeri strain 21203.

Molecules are shown by their SMILES. In brackets after ≈: the same amount, converted by molar mass. Where only a bound is given, the exact number is not on record here.

Regarding `CO/N=C(/C(=O)NC1C(=O)N2C(C(=O)O)=C(C)/C(=C/C(=O)OC)SC12)c1csc(N)n1.O=C(O)C(F)(F)F` (stereo unspecified), the MIC was 4 µg/mL with Staphylococcus aureus [1]; 125 µg/mL in the test with Staphylococcus aureus [2]; more than 125 µg/mL in the test with Serratia marcescens; 16 µg/mL against Proteus mirabilis [3]; 0.016 µg/mL with Streptococcus pyogenes; 63 µg/mL against Enterococcus faecalis. Also, the MIC against Enterobacter cloacae [4] was more than 125 µg/mL; against Streptococcus pneumoniae, 0.016 µg/mL; in the test with Klebsiella pneumoniae [5], 32 µg/mL; against Staphylococcus aureus [6], 2 µg/mL; against Proteus mirabilis [7] it was 2 µg/mL; in the test with Klebsiella pneumoniae [8] it was 16 µg/mL. For the same molecule, the MIC in the test on Escherichia coli [9] is 2 µg/mL; in the test with Enterobacter cloacae [10] it was more than 125 µg/mL; in the test on Escherichia coli [11], 2 µg/mL; against Providencia rettgeri [12], 32 µg/mL; against Morganella morganii, more than 125 µg/mL.

Turning to `COC(=O)/C=C1\SC2C(NC(=O)C(N)c3ccccc3)C(=O)N2C(C(=O)O)=C1C.O=C(O)C(F)(F)F` (stereo unspecified), the MIC against Staphylococcus aureus [1] was more than 125 µg/mL; in the test with Staphylococcus aureus [2] it was 32 µg/mL; against Serratia marcescens it was more than 125 µg/mL; against Proteus mirabilis [3], more than 125 µg/mL; with Streptococcus pyogenes it was 0.025 µg/mL; in the test with Enterococcus faecalis, 63 µg/mL. Further, the MIC with Enterobacter cloacae [4] is more than 125 µg/mL; against Streptococcus pneumoniae it was 0.13 µg/mL; in the test on Klebsiella pneumoniae [5] it was more than 125 µg/mL; against Staphylococcus aureus [6], 1 µg/mL; in the test with Proteus mirabilis [7], more than 125 µg/mL; against Klebsiella pneumoniae [8], more than 125 µg/mL. Further, the MIC against Escherichia coli [9], in the test on Enterobacter cloacae [10], with Escherichia coli [11], against Providencia rettgeri [12] and in the test with Morganella morganii was more than 125 µg/mL each time.

With `CO/N=C(/C(=O)NC1C(=O)N2C(C(=O)O)=C(C)/C(=C/C(=O)OC)SC12)c1ccco1` (stereo unspecified), the MIC with Staphylococcus aureus [1] was 4 µg/mL (≈ 9.19 µM); in the test with Staphylococcus aureus [2], 63 µg/mL; in the test on Serratia marcescens it was more than 125 µg/mL; with Proteus mirabilis [3], 4 µg/mL (≈ 9.19 µM); in the test on Streptococcus pyogenes, 0.25 µg/mL (≈ 0.574 µM); in the test with Enterococcus faecalis it was 32 µg/mL (≈ 73.5 µM). The MIC was 63 µg/mL (≈ 145 µM) against Enterobacter cloacae [4]; 0.25 µg/mL (≈ 0.574 µM) against Streptococcus pneumoniae; more than 125 µg/mL with Klebsiella pneumoniae [5]; 2 µg/mL (≈ 4.59 µM) in the test with Staphylococcus aureus [6]; 4 µg/mL (≈ 9.19 µM) in the test with Proteus mirabilis [7]; 16 µg/mL (≈ 36.7 µM) in the test on Klebsiella pneumoniae [8]. The MIC in the test with Escherichia coli [9] is 63 µg/mL (≈ 145 µM); with Enterobacter cloacae [10], more than 125 µg/mL; with Escherichia coli [11] it was 16 µg/mL (≈ 36.7 µM); in the test with Providencia rettgeri [12] it was 32 µg/mL (≈ 73.5 µM); in the test on Morganella morganii, 63 µg/mL (≈ 145 µM).

As for `COC(=O)/C=C1\SC2C(NC(=O)C(O)c3ccccc3)C(=O)N2C(C(=O)O)=C1C` (stereo unspecified), the MIC was more than 125 µg/mL with Staphylococcus aureus [1]; 32 µg/mL in the test with Staphylococcus aureus [2]; more than 125 µg/mL against Serratia marcescens; more than 125 µg/mL against Proteus mirabilis [3]; 0.25 µg/mL (≈ 0.597 µM) in the test on Streptococcus pyogenes; 16 µg/mL (≈ 38.2 µM) in the test on Enterococcus faecalis. In addition, the MIC is more than 125 µg/mL against Enterobacter cloacae [4]; 0.25 µg/mL (≈ 0.597 µM) in the test with Streptococcus pneumoniae; more than 125 µg/mL in the test with Klebsiella pneumoniae [5]; 0.5 µg/mL (≈ 1.19 µM) against Staphylococcus aureus [6]; 63 µg/mL (≈ 151 µM) with Proteus mirabilis [7]; more than 125 µg/mL against Klebsiella pneumoniae [8]. The MIC in the test on Escherichia coli [9], against Enterobacter cloacae [10], in the test on Escherichia coli [11], against Providencia rettgeri [12] and with Morganella morganii was more than 125 µg/mL throughout.

With `COC(=O)/C=C1\SC2C(NC(=O)Cc3cccs3)C(=O)N2C(C(=O)O)=C1COC(C)=O` (stereo unspecified), the minimal inhibitory concentration (MIC) is 2 µg/mL (≈ 4.29 µM) against Staphylococcus aureus [1]; 63 µg/mL in the test on Staphylococcus aureus [2]; more than 125 µg/mL against Serratia marcescens; 125 µg/mL (≈ 268 µM) with Proteus mirabilis [3]; 0.5 µg/mL (≈ 1.07 µM) against Streptococcus pyogenes; 4 µg/mL (≈ 8.57 µM) in the test with Enterococcus faecalis. Also, the MIC was more than 125 µg/mL in the test on Enterobacter cloacae [4]; 0.13 µg/mL (≈ 0.279 µM) with Streptococcus pneumoniae; 63 µg/mL (≈ 135 µM) against Klebsiella pneumoniae [5]; 2 µg/mL (≈ 4.29 µM) against Staphylococcus aureus [6]; 125 µg/mL (≈ 268 µM) in the test with Proteus mirabilis [7]; more than 125 µg/mL in the test on Klebsiella pneumoniae [8]. Also, the minimal inhibitory concentration (MIC) was more than 125 µg/mL against Escherichia coli [9]; more than 125 µg/mL against Enterobacter cloacae [10]; 125 µg/mL (≈ 268 µM) in the test on Escherichia coli [11]; more than 125 µg/mL against Providencia rettgeri [12]; more than 125 µg/mL with Morganella morganii.

Consider `COC(=O)/C=C1\SC2C(NC(=O)Cc3cccs3)C(=O)N2C(C(=O)O)=C1C` (stereo unspecified), for which the MIC with Staphylococcus aureus [1] is 2 µg/mL (≈ 4.9 µM); in the test with Staphylococcus aureus [2] it was 63 µg/mL; in the test on Serratia marcescens, more than 125 µg/mL; against Proteus mirabilis [3], 32 µg/mL (≈ 78.3 µM); with Streptococcus pyogenes it was 2 µg/mL (≈ 4.9 µM); in the test with Enterococcus faecalis, 2 µg/mL (≈ 4.9 µM). Further, the minimal inhibitory concentration (MIC) is more than 125 µg/mL with Enterobacter cloacae [4]; 0.25 µg/mL (≈ 0.612 µM) with Streptococcus pneumoniae; more than 125 µg/mL against Klebsiella pneumoniae [5]; 0.13 µg/mL (≈ 0.318 µM) with Staphylococcus aureus [6]; 16 µg/mL (≈ 39.2 µM) in the test with Proteus mirabilis [7]; 125 µg/mL (≈ 306 µM) with Klebsiella pneumoniae [8]. In addition, the MIC in the test with Escherichia coli [9] is 125 µg/mL (≈ 306 µM); against Enterobacter cloacae [10], more than 125 µg/mL; in the test with Escherichia coli [11], 63 µg/mL (≈ 154 µM); in the test on Providencia rettgeri [12], 63 µg/mL (≈ 154 µM); against Morganella morganii, 125 µg/mL (≈ 306 µM).

As for `COC(=O)/C=C1/SC2C(NC(=O)Cc3cccs3)C(=O)N2C(C(=O)O)=C1C` (stereo unspecified), the MIC in the test on Staphylococcus aureus [1] turned out to be 1 µg/mL (≈ 2.45 µM); in the test on Staphylococcus aureus [2] it was 63 µg/mL; against Serratia marcescens, 4 µg/mL (≈ 9.79 µM); in the test with Proteus mirabilis [3] it was 4 µg/mL (≈ 9.79 µM); against Streptococcus pyogenes, 2 µg/mL (≈ 4.9 µM); against Enterococcus faecalis, 8 µg/mL (≈ 19.6 µM). Besides, the MIC is more than 125 µg/mL in the test on Enterobacter cloacae [4]; 0.5 µg/mL (≈ 1.22 µM) against Streptococcus pneumoniae; more than 125 µg/mL with Klebsiella pneumoniae [5]; 0.06 µg/mL (≈ 0.147 µM) with Staphylococcus aureus [6]; 32 µg/mL (≈ 78.3 µM) with Proteus mirabilis [7]; more than 125 µg/mL against Klebsiella pneumoniae [8]. Moreover, the MIC in the test with Escherichia coli [9] is 125 µg/mL (≈ 306 µM); against Enterobacter cloacae [10], more than 125 µg/mL; against Escherichia coli [11], 125 µg/mL (≈ 306 µM); with Providencia rettgeri [12] it was 4 µg/mL (≈ 9.79 µM); with Morganella morganii it was 16 µg/mL (≈ 39.2 µM).

For `CC(=O)OCC1=C(C(=O)O)N2C(=O)[C@@H](NC(=O)Cc3cccs3)[C@H]2SC1` [CEPHALOTHIN], the MIC is 0.5 µg/mL (≈ 1.26 µM) with Staphylococcus aureus [1]; 2 µg/mL in the test with Staphylococcus aureus [2]; more than 125 µg/mL with Serratia marcescens; 8 µg/mL (≈ 20.2 µM) with Proteus mirabilis [3]; 0.06 µg/mL (≈ 0.151 µM) with Streptococcus pyogenes; 32 µg/mL (≈ 80.7 µM) against Enterococcus faecalis. Also, the MIC in the test with Enterobacter cloacae [4] is more than 125 µg/mL; against Streptococcus pneumoniae, 0.03 µg/mL (≈ 0.0757 µM); against Klebsiella pneumoniae [5] it was more than 125 µg/mL; against Staphylococcus aureus [6] it was 0.06 µg/mL (≈ 0.151 µM); in the test with Proteus mirabilis [7] it was 1 µg/mL (≈ 2.52 µM); with Klebsiella pneumoniae [8] it was 16 µg/mL (≈ 40.4 µM). For the same molecule, the MIC in the test with Escherichia coli [9] was 32 µg/mL (≈ 80.7 µM); in the test on Enterobacter cloacae [10], more than 125 µg/mL; in the test with Escherichia coli [11] it was 16 µg/mL (≈ 40.4 µM); with Providencia rettgeri [13] it was 63 µg/mL (≈ 159 µM); with Morganella morganii, more than 125 µg/mL.
